Experimental data published in ChEMBL document CHEMBL2203045, “Development of 5-nitrothiazole derivatives: identification of leads against both replicative and latent Mycobacterium tuberculosis” (Bioorg Med Chem Lett, 2012).
In brackets after ≈: the same amount, converted by molar mass. Activity calls are given as the source filed them. The rule behind the calls is not given here.

Legend:
[1] = tested on: Mycobacterium tuberculosis; assay: Antitubercular activity against log phase culture of Mycobacterium tuberculosis H37Rv ATCC 27294 by agar dilution method; assay type: functional
Outline: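 H37Rv (ATCC27294) was tested by agar dilution, with the compound serially diluted from 50 to 0.78 in duplicate. MIC was taken as the lowest concentration giving complete growth inhibition.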

[2] = Cytotoxicity against HEK293T cells assessed as cellular growth at 25 uM by MTT assay; assay type: cell-based, HEK-293T; conditions: human, read-out: Activity
Outline: (§1)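 HEK293T cells were exposed to compound at 25 and 100 and read out by MTT assay.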

[3] = Cytotoxicity against HEK293T cells assessed as cellular growth at 100 uM by MTT assay; assay type: cell-based, HEK-293T; conditions: human, read-out: Activity; outline: as §1
[4] = tested on: Mycobacterium tuberculosis; assay: Ratio of nitazoxanide MIC to compound MIC for log phase culture of Mycobacterium tuberculosis H37Rv ATCC 27294; assay type: functional
[5] = tested on: Mycobacterium tuberculosis; assay: Antitubercular activity against non-culturable Mycobacterium tuberculosis assessed as log reduction in dormant cell viability at 10 ug/mL measured for 7 days by MPN assay relative to control; assay type: functional
Outline: (§2)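 Bacilli were grown in potassium-deficient Sauton's medium with ADC and 0.05% Tween-80 at 37 °C and 200 rpm. Dormancy was confirmed by failure to form colonies on agar-solidified Sauton's. Non-culturable cells were washed and exposed to compound for 7 days, then resuscitated in liquid Sauton's alongside untreated cells. Recovered cell concentration was estimated by Most Probable Number assay with statistical treatment.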

[6] = Therapeutic index, ratio of cytotoxicity against HEK293T cells to MIC for log phase culture of Mycobacterium tuberculosis H37Rv ATCC 27294; assay type: cell-based, HEK-293T; conditions: human, read-out: TI
[7] = tested on: Mycobacterium tuberculosis; assay: Antitubercular activity against non-culturable Mycobacterium tuberculosis assessed as reduction in dormant cell viability at 10 ug/mL measured for 7 days by MPN assay; assay type: functional, organism-based; outline: as §2

O=C(Oc1ccc(Cl)cc1C(=O)Nc1ncc([N+](=O)[O-])s1)c1ccccc1
MIC [1]: 15.5 µM (≈ 6.25 µg/mL) | viability at 25 µM [2]: 72.2% | viability at 100 µM [3]: 23.7%

O=C(Nc1ncc([N+](=O)[O-])s1)c1ccc([N+](=O)[O-])o1
MIC [1]: 5.48 µM (≈ 1.56 µg/mL) | viability at 25 µM [2]: 87.4% | Ratio [4]: 29 | viability at 100 µM [3]: 67.3% | FC [5]: 1 | selectivity ratio [6]: > 20

Cc1ccc(-c2ccc(C(=O)Nc3ncc([N+](=O)[O-])s3)o2)cc1
MIC [1]: 19 µM (≈ 6.25 µg/mL) | viability at 25 µM [2]: 94.1% | viability at 100 µM [3]: 91.5%

COc1ccc(OC(C)=O)c(C(=O)Nc2ncc([N+](=O)[O-])s2)c1
MIC [1]: 74.1 µM (≈ 25 µg/mL) | viability at 25 µM [2]: 100% | Ratio [4]: 2.19 | viability at 100 µM [3]: 94.1%

O=C(Oc1c(C(=O)Nc2ncc([N+](=O)[O-])s2)cc([N+](=O)[O-])cc1[N+](=O)[O-])c1ccccc1
MIC [1]: > 109 µM

COOc1ccc(-c2ccc(C(=O)Nc3ncc([N+](=O)[O-])s3)o2)cc1
MIC [1]: 72.4 µM (≈ 26.2 µg/mL) | viability at 25 µM [2]: 100% | viability at 100 µM [3]: 95.7%

COc1ccc(OC(=O)c2ccccc2)c(C(=O)Nc2ncc([N+](=O)[O-])s2)c1
MIC [1]: 15.6 µM (≈ 6.25 µg/mL) | viability at 25 µM [2]: 100% | viability at 100 µM [3]: 67.6%

CC(=O)Oc1c(C(=O)Nc2ncc([N+](=O)[O-])s2)cc(C(C)C)cc1C(C)C
MIC [1]: 63.9 µM (≈ 25 µg/mL) | viability at 25 µM [2]: 45.9% | Ratio [4]: 2.54 | viability at 100 µM [3]: 20.6%

CC(=O)Oc1c(Cl)cc(Cl)cc1C(=O)Nc1ncc([N+](=O)[O-])s1
MIC [1]: 66.5 µM (≈ 25 µg/mL) | viability at 25 µM [2]: 100% | Ratio [4]: 2.44 | viability at 100 µM [3]: 95.1%

O=C(Nc1ncc([N+](=O)[O-])s1)c1ccc([N+](=O)[O-])s1
MIC [1]: 20.8 µM (≈ 6.25 µg/mL) | viability at 25 µM [2]: 100% | viability at 100 µM [3]: 35.9%

O=C(Nc1ncc([N+](=O)[O-])s1)c1cc(Cl)ccc1O
MIC [1]: 20.9 µM (≈ 6.25 µg/mL) | viability at 25 µM [2]: 100% | viability at 100 µM [3]: 63%

O=C(Nc1ncc([N+](=O)[O-])s1)c1ccc(Cl)cc1O
MIC [1]: > 167 µM

O=C(Nc1ncc([N+](=O)[O-])s1)c1ccc(-c2ccc([N+](=O)[O-])cc2)o1
MIC [1]: 17.3 µM (≈ 6.25 µg/mL) | viability at 25 µM [2]: 88.4% | viability at 100 µM [3]: 79.2%

COc1ccc(O)c(C(=O)Nc2ncc([N+](=O)[O-])s2)c1
MIC [1]: 84.7 µM (≈ 25 µg/mL) | viability at 25 µM [2]: 100% | viability at 100 µM [3]: 100%

CC(C)c1cc(C(=O)Nc2ncc([N+](=O)[O-])s2)c(OC(=O)c2ccccc2)c(C(C)C)c1
MIC [1]: > 110 µM

O=C(Nc1nc2ccc([N+](=O)[O-])cc2s1)c1ccc([N+](=O)[O-])o1
MIC [1]: 150 µM (≈ 50 µg/mL) | viability at 25 µM [2]: 100% | viability at 100 µM [3]: 43.3% | FC [5]: 1

CC(=O)Oc1ccccc1C(=O)Nc1ncc([N+](=O)[O-])s1 [NITAZOXANIDE]
MIC [1]: 163 µM (≈ 50 µg/mL)

NNC(=O)c1ccncc1 [ISONIAZID]
MIC [1]: 0.72 µM (≈ 0.0987 µg/mL) | Activity [7]: Active

CC(=O)Oc1cc(Cl)ccc1C(=O)Nc1ncc([N+](=O)[O-])s1
MIC [1]: 36.6 µM (≈ 12.5 µg/mL) | viability at 25 µM [2]: 100% | Ratio [4]: 4.4 | viability at 100 µM [3]: 83.5%

O=C(Nc1ncc([N+](=O)[O-])s1)c1ccc(-c2ccc(Cl)cc2)o1
MIC [1]: 17.9 µM (≈ 6.25 µg/mL) | viability at 25 µM [2]: 75% | viability at 100 µM [3]: 74.1%

O=C(Nc1ncc([N+](=O)[O-])s1)c1cccs1 [TENONITROZOLE]
MIC [1]: 24.5 µM (≈ 6.25 µg/mL) | viability at 25 µM [2]: 100% | viability at 100 µM [3]: 93.4%

CC(=O)Oc1ccc(Cl)cc1C(=O)Nc1ncc([N+](=O)[O-])s1
MIC [1]: 18.3 µM (≈ 6.25 µg/mL) | viability at 25 µM [2]: 59.5% | Ratio [4]: 8.9 | viability at 100 µM [3]: 31.1%

O=C(Oc1cc(Cl)ccc1C(=O)Nc1ncc([N+](=O)[O-])s1)c1ccccc1
MIC [1]: > 124 µM

O=C(Nc1ncc([N+](=O)[O-])s1)c1ccco1
MIC [1]: 206 µM (≈ 49.2 µg/mL)

CO[C@H]1/C=C/O[C@@]2(C)Oc3c(C)c(O)c4c(O)c(c(/C=N/N5CCN(C)CC5)c(O)c4c3C2=O)NC(=O)/C(C)=C\C=C\[C@H](C)[C@H](O)[C@@H](C)[C@@H](O)[C@@H](C)[C@H](OC(C)=O)[C@@H]1C [RIFAMPIN]
MIC [1]: 0.48 µM (≈ 0.395 µg/mL) | Activity [7]: Active

O=C(Nc1ncc([N+](=O)[O-])s1)c1cc(Cl)cc(Cl)c1O
MIC [1]: 74.8 µM (≈ 25 µg/mL) | viability at 25 µM [2]: 100% | viability at 100 µM [3]: 23.5%

CC(C)c1cc(C(=O)Nc2ncc([N+](=O)[O-])s2)c(O)c(C(C)C)c1
MIC [1]: 17.9 µM (≈ 6.25 µg/mL) | viability at 25 µM [2]: 29.4% | viability at 100 µM [3]: 7.1%

O=C(Oc1c(Cl)cc(Cl)cc1C(=O)Nc1ncc([N+](=O)[O-])s1)c1ccccc1
MIC [1]: 28.5 µM (≈ 12.5 µg/mL) | viability at 25 µM [2]: 100% | viability at 100 µM [3]: 61.6%

O=C(Nc1ncc([N+](=O)[O-])s1)c1ccc(-c2ccc(Br)cc2)o1
MIC [1]: 31.7 µM (≈ 12.5 µg/mL) | viability at 25 µM [2]: 89.1% | viability at 100 µM [3]: 70.3%
